Assay results reported in ChEMBL document CHEMBL3877264, “Quinolidene-rhodanine conjugates: Facile synthesis and biological evaluation” (Eur J Med Chem, 2017).
≈ marks a conversion by molar mass, not a printed value.

How the values were obtained:
[1] = test system: Mycobacterium tuberculosis; experiment: Growth inhibition of Mycobacterium tuberculosis H37Ra ATCC 25177 at dormant stage at 0.78 ug/ml measured after 12 days by XTT dye based two fold dilution method relative to control; assay type: functional; conditions: H37Ra ATCC 25177, 288 h, read-out: GI
Summary of the method: (§1)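 MTB H37Ra was grown in Dubos medium, then exposed in Mycobacterium pheli minimal medium (pH 6.6) to compounds dissolved in DMSO. The assay ended on day 8 (active) or day 12 (dormant). Viable cells were measured by XTT reduction menadione assay at 470 nm, blank-corrected, relative to vehicle control. Triplicates were expressed as mean ± SD. MIC came from dose-response curves.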

Bacillus subtilis = experiment: Antibacterial activity against Bacillus subtilis NCIM 2079 measured after 12 hrs; assay type: functional; conditions: NCIM 2079, 12 h
Summary of the method: (§2)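 Bacteria grown in LB at 37 °C and 180 rpm to OD 1. Compounds added to wells, then 0.1% inoculum of 1 OD culture (620 nm). Growth read as OD at 620 nm after 8 h for gram-negative and after 12 h for gram-positive strains.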

[2] = test system: Mycobacterium tuberculosis; experiment: Growth inhibition of Mycobacterium bovis BCG ATCC 35743 at dormant stage at 50 ug/ml measured after 12 days by nitrate reductase dye based two fold dilution method relative to control; assay type: functional; conditions: BCG str. ATCC 35743, 288 h, read-out: GI
Summary of the method: (§3)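 M. bovis BCG was grown in Dubos medium and assayed in Mycobacterium pheli minimal medium (pH 6.6), with compounds from DMSO stocks. Incubation lasted 8 days for active and 12 days for dormant cultures. Viability was read by nitrate reductase at 540 nm against cell-free blanks, with vehicle set as 100% growth. Primary screen was at 30, 10 and 3 µg/ml, in triplicate, mean ± SD. MIC was taken from dose-response curves.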

Aspergillus niger = experiment: Antifungal activity against Aspergillus niger NCIM 1196 by standard agar method; assay type: functional
Summary of the method: (§4)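 MICs determined by standard agar method; DMSO as solvent control.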

Staphylococcus aureus = experiment: Growth inhibition of Staphylococcus aureus NCIM 2010 at 10 ug/ml measured after 12 hrs relative to control; assay type: functional; conditions: NCIM 2010, 12 h, read-out: GI; summary of the method: as §2
[3] = test system: Mycobacterium tuberculosis; experiment: Growth inhibition of Mycobacterium tuberculosis H37Ra ATCC 25177 at active stage at 50 ug/ml measured after 8 days by XTT dye based two fold dilution method relative to control; assay type: functional; conditions: H37Ra ATCC 25177, 192 h, read-out: GI; summary of the method: as §1
[4] = Selectivity index, ratio of GI50 for HUVEC to MIC for Mycobacterium tuberculosis H37Ra ATCC 25177 at dormant stage
[5] = test system: Mycobacterium tuberculosis; experiment: Growth inhibition of Mycobacterium bovis BCG ATCC 35743 at dormant stage at 100 ug/ml measured after 12 days by nitrate reductase dye based two fold dilution method relative to control; assay type: functional; conditions: BCG str. ATCC 35743, 288 h, read-out: GI; summary of the method: as §3
Pseudomonas fluorescens [6] = experiment: Growth inhibition of Pseudomonas fluorescens NCIM 2036 at 30 ug/ml measured after 8 hrs relative to control; assay type: functional; conditions: NCIM 2036, 8 h, read-out: GI; summary of the method: as §2
[7] = test system: Mycobacterium tuberculosis; experiment: Growth inhibition of Mycobacterium tuberculosis H37Ra ATCC 25177 at active stage at 25 ug/ml measured after 8 days by XTT dye based two fold dilution method relative to control; assay type: functional; conditions: H37Ra ATCC 25177, 192 h, read-out: GI; summary of the method: as §1
[8] = test system: Mycobacterium tuberculosis; experiment: Growth inhibition of Mycobacterium bovis BCG ATCC 35743 at dormant stage at 6.25 ug/ml measured after 12 days by nitrate reductase dye based two fold dilution method relative to control; assay type: functional; conditions: BCG str. ATCC 35743, 288 h, read-out: GI; summary of the method: as §3
[9] = Cytotoxicity against human THP1 cells assessed as growth inhibition at 100 ug/ml measured after 48 hrs by MTT assay relative to control; assay type: toxicity, cell-based, THP-1; conditions: read-out: GI
Summary of the method: (§5)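 MTT assay with 48 h compound exposure. THP-1 macrophages made by 24 h PMA treatment. Each concentration tested in triplicate in one experiment. % cytotoxicity = (control−test)/(control−blank)×100, with control = cells + DMSO and blank = medium without cells. IC50 from % survival versus concentration plots.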

[10] = Cytotoxicity against primary HUVEC assessed as growth inhibition at 100 ug/ml measured after 48 hrs by MTT assay relative to control; assay type: toxicity, cell-based; conditions: human, read-out: GI
Aspergillus flavus = experiment: Antifungal activity against Aspergillus flavus NCIM 539 by standard agar method; assay type: functional; summary of the method: as §4
[11] = Selectivity index, ratio of GI50 for human A549 cells to MIC for Mycobacterium tuberculosis H37Ra ATCC 25177 at dormant stage; assay type: toxicity, cell-based; conditions: read-out: Selectivity Index
Summary of the method: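 SI is the cell-line GI50 divided by the dormant-stage mycobacterial MIC. […] THP-1 macrophages were PMA-differentiated for 24 h.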

Pseudomonas fluorescens [12] = experiment: Antibacterial activity against Pseudomonas fluorescens NCIM 2036 measured after 8 hrs; assay type: functional; conditions: NCIM 2036, 8 h; summary of the method: as §2
[13] = test system: Mycobacterium tuberculosis; experiment: Growth inhibition of Mycobacterium bovis BCG ATCC 35743 at dormant stage at 3.13 ug/ml measured after 12 days by nitrate reductase dye based two fold dilution method relative to control; assay type: functional; conditions: BCG str. ATCC 35743, 288 h, read-out: GI; summary of the method: as §3
[14] = test system: Mycobacterium tuberculosis; experiment: Growth inhibition of Mycobacterium tuberculosis H37Ra ATCC 25177 at active stage at 3.13 ug/ml measured after 8 days by XTT dye based two fold dilution method relative to control; assay type: functional; conditions: H37Ra ATCC 25177, 192 h, read-out: GI; summary of the method: as §1
[15] = Cytotoxicity against […]-differentiated human THP1 cells assessed as growth inhibition at 100 ug/ml measured after 48 hrs by MTT assay relative to control; assay type: toxicity, cell-based, THP-1; conditions: read-out: GI; summary of the method: as §5
[16] = test system: Mycobacterium tuberculosis; experiment: Growth inhibition of Mycobacterium bovis BCG ATCC 35743 at dormant stage at 0.78 ug/ml measured after 12 days by nitrate reductase dye based two fold dilution method relative to control; assay type: functional; conditions: BCG str. ATCC 35743, 288 h, read-out: GI; summary of the method: as §3
Pseudomonas fluorescens [17] = experiment: Growth inhibition of Pseudomonas fluorescens NCIM 2036 at 3 ug/ml measured after 8 hrs relative to control; assay type: functional; conditions: NCIM 2036, 8 h, read-out: GI; summary of the method: as §2
[18] = test system: Mycobacterium tuberculosis; experiment: Growth inhibition of Mycobacterium bovis BCG ATCC 35743 at dormant stage at 30 ug/ml measured after 12 days by nitrate reductase dye based two fold dilution method relative to control; assay type: functional; conditions: BCG str. ATCC 35743, 288 h, read-out: GI; summary of the method: as §3
[19] = Cytotoxicity against human THP1 cells measured after 48 hrs by MTT assay; assay type: toxicity, cell-based, THP-1; summary of the method: as §5
[20] = test system: Mycobacterium tuberculosis; experiment: Growth inhibition of Mycobacterium tuberculosis H37Ra ATCC 25177 at dormant stage at 1.56 ug/ml measured after 12 days by XTT dye based two fold dilution method relative to control; assay type: functional; conditions: H37Ra ATCC 25177, 288 h, read-out: GI; summary of the method: as §1
[21] = test system: Mycobacterium tuberculosis; experiment: Growth inhibition of Mycobacterium tuberculosis H37Ra ATCC 25177 at dormant stage measured after 12 days by XTT dye based two fold dilution method; assay type: functional; conditions: H37Ra ATCC 25177, 288 h; summary of the method: as §1
[22] = test system: Mycobacterium tuberculosis; experiment: Growth inhibition of Mycobacterium tuberculosis H37Ra ATCC 25177 at active stage at 6.25 ug/ml measured after 8 days by XTT dye based two fold dilution method relative to control; assay type: functional; conditions: H37Ra ATCC 25177, 192 h, read-out: GI; summary of the method: as §1
[23] = test system: Mycobacterium tuberculosis; experiment: Growth inhibition of Mycobacterium bovis BCG ATCC 35743 at active stage at 12.5 ug/ml measured after 8 days by nitrate reductase dye based two fold dilution method relative to control; assay type: functional; conditions: BCG str. ATCC 35743, 192 h, read-out: GI
[24] = test system: Mycobacterium tuberculosis; experiment: Growth inhibition of Mycobacterium bovis BCG ATCC 35743 at active stage measured after 8 days by nitrate reductase dye based two fold dilution method; assay type: functional; conditions: BCG str. ATCC 35743, 192 h; summary of the method: as §3

| Compound | inhibition of growth at 0.78 µg/mL [1] [%] | MIC (Bacillus subtilis) [µg/mL] | inhibition of growth at 50 µg/mL [2] [%] | MIC (Aspergillus niger) [µg/mL] | inhibition of growth at 10 µg/mL (Staphylococcus aureus) [%] | inhibition of growth at 50 µg/mL [3] [%] | inhibition of growth at 100 µg/mL [5] [%] | inhibition of growth at 30 µg/mL (Pseudomonas fluorescens [6]) [%] | inhibition of growth at 25 µg/mL [7] [%] | inhibition of growth at 6.25 µg/mL [8] [%] | inhibition at 48 h, 100 ug/ml [9] [%] | inhibition at 48 h, 100 ug/ml [10] [%] | MIC (Aspergillus flavus) [µg/mL] | MIC (Pseudomonas fluorescens [12]) [µg/mL] | inhibition of growth at 3.13 µg/mL [13] [%] | inhibition of growth at 3.13 µg/mL [14] [%] | inhibition at 48 h, 100 ug/ml [15] [%] | inhibition of growth at 0.78 µg/mL [16] [%] | inhibition of growth at 3 µg/mL (Pseudomonas fluorescens [17]) [%] | inhibition of growth at 30 µg/mL [18] [%] | also measured |
| --- | --- | --- | --- | --- | --- | --- | --- | --- | --- | --- | --- | --- | --- | --- | --- | --- | --- | --- | --- | --- | --- |
| CCOc1ccc2nc(Cl)c(/C=C3\SC(=S)NC3=O)cc2c1 | -39.5 | 28.4 (≈ 80.9 µM) | 99.6 | 25 (≈ 71.3 µM) | 46.8 | 100 | 99.5 | 76 | 106 | 101 | 28.6 | 33 | 50 (≈ 143 µM) | > 30 | 100 | 94.8 | 35.1 | -57 | 50.2 | 94.5 | Selectivity Index [4]: 28.6; selectivity ratio [11]: 28.6; GI50 at 48 h [19]: > 100 µg/mL; inhibition of growth at 1.56 µg/mL [20]: -9.88%; IC50 [21]: 2.3 µg/mL (≈ 6.56 µM); IC90 [21]: 3.5 µg/mL (≈ 9.98 µM); inhibition of growth at 6.25 µg/mL [22]: 104%; inhibition of growth at 12.5 µg/mL [23]: 98.2% |
| O=C1NC(=S)S/C1=C\c1cc2cc(Cl)ccc2nc1Cl | -27.1 | 9.33 (≈ 27.3 µM) | 101 | 150 (≈ 440 µM) | 114 | 97.5 | 98.7 | 99.8 | 100 | 101 | 28.7 | 25.9 | 125 (≈ 366 µM) | 2.8 (≈ 8.21 µM) | 100 | 81.1 | 29.1 | -9.1 | 95.6 | 99.2 | Selectivity Index [4]: 15.6; selectivity ratio [11]: 15.6; IC50 [24]: 1 µg/mL (≈ 2.93 µM); IC90 [24]: 1.7 µg/mL (≈ 4.98 µM); GI50 at 48 h [19]: > 100 µg/mL; inhibition of growth at 1.56 µg/mL [20]: 32.4%; IC50 [21]: 2.2 µg/mL (≈ 6.45 µM); IC90 [21]: 6.3 µg/mL (≈ 18.5 µM); inhibition of growth at 6.25 µg/mL [22]: 102%; inhibition of growth at 12.5 µg/mL [23]: 99.5% |
| O=C(O)CN1C(=O)/C(=C/c2cc3cc(F)ccc3nc2Cl)SC1=S | -24 | > 30 | 99.8 | 25 (≈ 65.3 µM) | -1.12 | 82.8 | 98.2 | 2.4 | 10.4 | 100 | 27.6 | 31.2 | 100 (≈ 261 µM) | > 30 | 99.5 | -12.6 | 14.5 | 98.5 | 6.76 | 28.2 | IC50 [24]: > 30 µg/mL; IC90 [24]: > 30 µg/mL; GI50 at 48 h [19]: > 100 µg/mL; inhibition of growth at 1.56 µg/mL [20]: 22.6%; IC50 [21]: > 30 µg/mL; IC90 [21]: > 30 µg/mL; inhibition of growth at 6.25 µg/mL [22]: 11.3% |
